Tests used:
Format in all cases: functional
6C3HED [1] = assay: Inhibition of tumor growth of 6C3HED lymphosarcoma tumor cell line in mice at a dose of 300 mg/kg given orally (daily x 8); details: Mus musculus, route oral
In short: (§1)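 C3H mice received subcutaneous 1-2 mm 6C3HED lymphosarcoma fragments, which grew for 1 day before treatment. The agent was suspended in 2.5% emulphor and given by oral gavage once daily on days 2-9. On day 10, intact tumors were measured by calipers to estimate tumor weight. Percent inhibition was taken from treated versus untreated control tumor weights, mostly with 10 mice per group.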

6C3HED [2] = assay: Inhibition of tumor growth of 6C3HED lymphosarcoma tumor cell line in mice at a dose of 150 mg/kg given orally(daily x 8); details: Mus musculus, po; in short: as §1
Mus musculus = assay: Lethal dose against C3H mouse with subcutaneously implanted 6C3HED lymphosarcoma; details: sc
In short: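 C3H mice bearing subcutaneously implanted 6C3HED lymphosarcoma fragments (1-2 mm), grown 1 day before treatment. Compound suspended in 2.5% emulphor and given po by gavage daily × 8 (days 2-9). Deaths from drug toxicity were recorded to give the lethal dose.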

CX-1 = assay: Inhibition of tumor growth of CX-1 cell line at 600 mg/kg; details: Homo sapiens
6C3HED [3] = assay: Inhibition of tumor growth of 6C3HED lymphosarcoma tumor cell line in mice at a dose of 200 mg/kg given orally(daily x 8); details: Mus musculus, po; in short: as §1

SMILES	inhibition in vivo at 300 mg/kg (6C3HED [1])	inhibition in vivo at 150 mg/kg (6C3HED [2])	LD50 (Mus musculus)	inhibition in vivo at 600 mg/kg (CX-1)	inhibition in vivo at 200 mg/kg (6C3HED [3])
CC(C)(C)c1ccc(S(=O)(=O)NC(=O)Nc2ccc(Cl)cc2)s1	10%	7%	–	–	–
COc1ccc(S(=O)(=O)NC(=O)Nc2ccc(Cl)cc2)s1	100%	93%	450 mg/kg	62%	–
O=C(Nc1ccc(Cl)c(Cl)c1)NS(=O)(=O)c1cc2c(s1)CCCC2	–	–	–	–	44%
CCc1ccc(S(=O)(=O)NC(=O)Nc2ccc(Cl)cc2)s1	89%	57%	–	–	–
O=C(Nc1ccc(Cl)cc1)NS(=O)(=O)c1cc2c(s1)CCC2	16%	16%	–	–	–
CCc1ccc(S(=O)(=O)NC(=O)Nc2ccc(Cl)cc2)o1	80%	57%	–	–	–
O=C(Nc1ccc(Cl)cc1)NS(=O)(=O)c1cccs1	66%	16%	–	–	–
Cc1cc(S(=O)(=O)NC(=O)Nc2ccc(Cl)cc2)sc1C	73%	42%	–	–	–
CCc1ccc(S(=O)(=O)NC(=O)Nc2ccc(Cl)cc2)[nH]1	56%	–	–	–	–
CCOc1ccc(S(=O)(=O)NC(=O)Nc2ccc(Cl)cc2)s1	96%	69%	–	–	–
CCCOc1ccc(S(=O)(=O)NC(=O)Nc2ccc(Cl)cc2)s1	63%	44%	–	–	–
CCc1sc(S(=O)(=O)NC(=O)Nc2ccc(Cl)cc2)cc1C	58%	26%	–	–	–
CCc1csc(S(=O)(=O)NC(=O)Nc2ccc(Cl)cc2)c1	93%	55%	–	–	–
COc1csc(S(=O)(=O)NC(=O)Nc2ccc(Cl)cc2)c1	69%	36%	–	–	–
Cc1ccc(S(=O)(=O)NC(=O)Nc2ccc(Cl)c(Cl)c2)s1	61%	24%	–	–	–
CSc1ccc(S(=O)(=O)NC(=O)Nc2ccc(Cl)cc2)s1	62%	29%	–	–	–
CCc1ccsc1S(=O)(=O)NC(=O)Nc1ccc(Cl)cc1	25%	21%	–	–	–
O=C(Nc1ccc(Cl)cc1)NS(=O)(=O)c1scc2c1CCCC2	15%	0%	–	–	–
O=C(Nc1ccc(Cl)cc1)NS(=O)(=O)c1ccc(Cl)s1	89%	58%	–	–	–
O=C(Nc1ccc(Cl)cc1)NS(=O)(=O)c1cc(Br)c(Br)s1	52%	25%	–	–	–
CCCc1ccc(S(=O)(=O)NC(=O)Nc2ccc(Cl)cc2)s1	39%	38%	–	–	–
O=C(Nc1ccc(Cl)cc1)NS(=O)(=O)c1scc2c1CCC2	51%	36%	–	–	–
Cc1ccsc1S(=O)(=O)NC(=O)Nc1ccc(Cl)cc1	62%	17%	–	–	–
CC(C)c1ccc(S(=O)(=O)NC(=O)Nc2ccc(Cl)cc2)s1	63%	42%	–	–	–

From ChEMBL document CHEMBL1125518, “Sulfonylureas: a new class of cancer chemotherapeutic agents” (1992)
